According to ChEMBL document CHEMBL1949631, “Novel 3-phenylpiperidine-4-carboxamides as highly potent and orally long-acting neurokinin-1 receptor antagonists with reduced CYP3A induction” (Bioorg Med Chem, 2012):
pIC50: −log10 of the molar value.

Legend:
Substance-P receptor = Substance-P receptor (Homo sapiens, UniProt P25103); test: Displacement of [125I]BH-SP from tachykinin NK1 receptor in human IM9 cells after 30 mins by scintillation counting; type: cell-based, IM-9
Summary of the method: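 Receptor membranes from human IM-9 lymphoblasts (grown 3 days, homogenised, spun 40,000 g) in 50 mM Tris-HCl pH 7.4 with 0.02% BSA, protease inhibitors and 3 mM MnCl2. Incubated with [125I]BH-SP (final 130 pM) for 30 min at room temperature in 0.2 mL. Nonspecific binding defined with 2×10^-6 M SP. Read by rapid GF/C filtration (PEI-soaked filters), three washes, scintillation counting.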

Cavia porcellus [1] = test: Inhibition of GR73632-induced increase in locomotor activity in Hartley guinea pig at 0.3 mg/kg, iv after 5 mins relative to control; type: functional
Summary of the method: (§1)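 Male Hartley guinea pigs, 6–8 per group. Compound or vehicle in DMA-PEG400 (1:1, v/v), 0.5 mL/kg, given intravenously just before intracerebroventricular infusion of the NK1 agonist […]. %inh. is taken from activity counts relative to vehicle-treated and sham-infused groups. Values are averages of 5–10 independent experiments.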

[2] = Metabolic stability in human liver microsomes assessed as parent compound remaining at 1 uM after 15 to 30 mins by HPLC analysis; type: ADME, Microsome; conditions: liver microsomes, read-out: Stability
Summary of the method: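 Compound at 1 μM incubated with human liver microsomes for 15 and 30 min under standard conditions. Remaining parent compound quantified by HPLC and expressed as μL/mg/min.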

Cavia porcellus [3] = test: Inhibition of GR73632-induced increase in locomotor activity in Hartley guinea pig at 0.1 mg/kg, iv after 5 mins relative to control; type: functional; summary of the method: as §1
Cavia porcellus [4] = test: Inhibition of GR73632-induced increase in locomotor activity in po dosed Hartley guinea pig after 1 hr; type: functional; conditions: read-out: ID50 (the source's name)
Summary of the method: (§2)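 Male Hartley guinea pigs, 6–8 per group, dosed orally with compound suspended in 0.5% methylcellulose (2 mL/kg), or vehicle, 0.75 h (1 h line) or 23.75 h (24 h line) before intracerebroventricular […] infusion. %inh. comes from locomotor counts corrected for the sham-infused group against the vehicle control. ID50 and 95% CI come from linear regression of the dose–response.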

Cavia porcellus [5] = test: Inhibition of GR73632-induced increase in locomotor activity in po dosed Hartley guinea pig after 24 hrs; type: functional; conditions: read-out: ID50 (the source's name); summary of the method: as §2
[6] = AUC (0 to 24 hrs) in rat at 1 mg/kg, po; type: ADME, organism-based; set-up: time < 24 hr, dose 1 mg/kg, route oral; conditions: plasma
Summary of the method: (§3)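 Single oral dose of 1 mg/kg. Blood concentration–time curve used to derive AUC, mean residence time and bioavailability.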

[7] = AUC (0 to 24 hrs) in guinea pig at 1 mg/kg, po; type: ADME, organism-based, Cavia porcellus; set-up: time < 24 hr, dose 1 mg/kg, route oral; conditions: plasma; summary of the method: as §3
[8] = AUC (0 to 24 hrs) in dog at 1 mg/kg, po; type: ADME, organism-based, Canis lupus familiaris; set-up: time < 24 hr, dose 1 mg/kg, route oral; conditions: plasma; summary of the method: as §3
[9] = AUC (0 to 24 hrs) in monkey at 1 mg/kg, po; type: ADME, organism-based, Macaca mulatta; set-up: time < 24 hr, dose 1 mg/kg, route oral; conditions: rhesus monkey, plasma; summary of the method: as §3
[10] = Mean residence time in rat at 1 mg/kg, po; type: ADME, organism-based; set-up: dose 1 mg/kg, route oral; conditions: in vivo; summary of the method: as §3
[11] = Mean residence time in guinea pig at 1 mg/kg, po; type: ADME, organism-based, Cavia porcellus; set-up: dose 1 mg/kg, route oral; conditions: in vivo; summary of the method: as §3
[12] = Mean residence time in dog at 1 mg/kg, po; type: ADME, organism-based, Canis lupus familiaris; set-up: dose 1 mg/kg, route oral; conditions: in vivo; summary of the method: as §3
[13] = Mean residence time in monkey at 1 mg/kg, po; type: ADME, organism-based, Macaca mulatta; set-up: dose 1 mg/kg, route oral; conditions: rhesus monkey, in vivo; summary of the method: as §3
[14] = Oral bioavailability in rat at 1 mg/kg; type: ADME, organism-based; conditions: in vivo; summary of the method: as §3
[15] = Oral bioavailability in guinea pig at 1 mg/kg; type: ADME, organism-based, Cavia porcellus; conditions: in vivo; summary of the method: as §3
[16] = Oral bioavailability in dog at 1 mg/kg; type: ADME, organism-based, Canis lupus familiaris; conditions: in vivo; summary of the method: as §3
[17] = Oral bioavailability in monkey at 1 mg/kg; type: ADME, organism-based, Macaca mulatta; conditions: rhesus monkey, in vivo; summary of the method: as §3
[18] = Metabolic stability in rat microsomes; type: ADME, Microsome
[19] = Metabolic stability in guinea pig microsomes; type: ADME, Cavia porcellus, Microsome
[20] = Metabolic stability in dog microsomes; type: ADME, Canis lupus familiaris, Microsome
[21] = Metabolic stability in monkey microsomes; type: ADME, Macaca mulatta, Microsome; conditions: rhesus monkey
[22] = molecular target: T1, Nuclear receptor subfamily 1 group I member 2 (Homo sapiens, UniProt O75469); test: Induction of human PXR-mediated CYP3A activity at 10 uM
T1 sequence (O75469 whole entry): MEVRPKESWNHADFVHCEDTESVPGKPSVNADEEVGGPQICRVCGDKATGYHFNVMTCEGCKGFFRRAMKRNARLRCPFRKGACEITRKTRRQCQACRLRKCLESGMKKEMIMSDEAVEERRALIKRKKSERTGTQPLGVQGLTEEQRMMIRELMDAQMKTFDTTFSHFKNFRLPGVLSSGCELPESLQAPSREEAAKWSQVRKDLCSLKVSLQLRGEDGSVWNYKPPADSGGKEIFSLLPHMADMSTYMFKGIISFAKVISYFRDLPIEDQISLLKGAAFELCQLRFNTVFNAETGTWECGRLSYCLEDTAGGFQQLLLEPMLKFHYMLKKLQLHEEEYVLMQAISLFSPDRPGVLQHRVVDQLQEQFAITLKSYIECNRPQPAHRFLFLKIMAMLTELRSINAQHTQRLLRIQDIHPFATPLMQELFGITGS

Chain of Substance-P receptor (P25103 whole entry): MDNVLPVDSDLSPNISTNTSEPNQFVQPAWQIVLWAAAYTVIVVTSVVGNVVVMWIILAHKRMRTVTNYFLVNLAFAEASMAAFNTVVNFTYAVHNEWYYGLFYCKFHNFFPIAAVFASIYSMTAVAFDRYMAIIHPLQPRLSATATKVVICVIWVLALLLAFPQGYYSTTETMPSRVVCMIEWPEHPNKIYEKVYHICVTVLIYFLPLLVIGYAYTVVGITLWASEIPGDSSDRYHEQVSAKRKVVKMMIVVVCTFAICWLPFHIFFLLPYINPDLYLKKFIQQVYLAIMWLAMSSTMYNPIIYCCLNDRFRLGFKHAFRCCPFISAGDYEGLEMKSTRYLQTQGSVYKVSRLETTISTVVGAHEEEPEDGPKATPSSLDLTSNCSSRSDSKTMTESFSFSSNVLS

Compound	pIC50 (Substance-P receptor)	microsomal CLint at 1 µM [2]	inhibition in vivo at 0.3 mg/kg (Cavia porcellus [1])	inhibition in vivo at 0.1 mg/kg (Cavia porcellus [3])	other results
CC(=O)N1CCC(C(=O)N2CC[C@@H](C(=O)NCc3cc(C(F)(F)F)cc(C(F)(F)F)c3)[C@H](c3ccccc3)C2)CC1 (racemic)	8.57				
CC(=O)N1CCC(C(=O)N2CC[C@@H](C(=O)N(C)Cc3cc(C(F)(F)F)cc(C(F)(F)F)c3)[C@H](c3ccccc3)C2)CC1 (racemic)			72.1%		
CNC(=O)C(=O)N1CC[C@H](C(=O)N(C)Cc2cc(C(F)(F)F)cc(C(F)(F)F)c2)[C@@H](c2ccc(F)cc2C)C1 (racemic)	9.96	115 µL/min/mg	51.5%		
Cc1cc(F)ccc1[C@H]1CN(C(=O)C(N)=O)CC[C@@H]1C(=O)N(C)Cc1cc(C(F)(F)F)cc(C(F)(F)F)c1	10.70	30 µL/min/mg		88.8%	ED50 (Cavia porcellus [4]): 0.14 mg/kg; ED50 (Cavia porcellus [5]): 0.72 mg/kg
CNC(=O)N1CC[C@H](C(=O)N(C)Cc2cc(C(F)(F)F)cc(C(F)(F)F)c2)[C@@H](c2ccc(F)cc2C)C1 (racemic)	10.32	199 µL/min/mg	80%		
CCc1ccccc1[C@H]1CN(C(=O)C2CCN(C(C)=O)CC2)CC[C@@H]1C(=O)N(C)Cc1cc(C(F)(F)F)cc(C(F)(F)F)c1 (racemic)	10.19				

Now from value to compound, other results behind:

pIC50 (Substance-P receptor)	microsomal CLint at 1 µM [2]	Compound	inhibition in vivo at 0.3 mg/kg (Cavia porcellus [1])	inhibition in vivo at 0.1 mg/kg (Cavia porcellus [3])	other results
8.25		CN(Cc1cc(C(F)(F)F)cc(C(F)(F)F)c1)C(=O)[C@H]1CCNC[C@H]1c1ccccc1 (relative stereo)			
9.70	57 µL/min/mg	Cc1cc(F)ccc1[C@H]1CN(C(=O)C(N)=O)CC[C@@H]1C(=O)N(C)[C@H](C)c1cc(C(F)(F)F)cc(C(F)(F)F)c1		43.1%	
9.68		CC(=O)N1CCC(C(=O)N2CC[C@H](C(=O)N(C)Cc3cc(C(F)(F)F)cc(C(F)(F)F)c3)[C@@H](c3ccccc3C(C)C)C2)CC1 (racemic)			
	2 µL/min/mg	Cc1cc(F)ccc1[C@H]1CN(C(=O)C(N)=O)CC[C@@H]1C(=O)N(C)[C@@H](C)c1cc(C(F)(F)F)cc(C(F)(F)F)c1		78.9%	ED50 (Cavia porcellus [4]): 0.1 mg/kg; ED50 (Cavia porcellus [5]): 0.57 mg/kg; AUC(0-t) at 24 h [6]: 521 ng·h/mL; AUC(0-t) at 24 h [7]: 1080 ng·h/mL; AUC(0-t) at 24 h [8]: 2150 ng·h/mL; AUC(0-t) at 24 h [9]: 1040 ng·h/mL; MRT [10]: 4.5 h; MRT [11]: 7.5 h; MRT [12]: 6.5 h; MRT [13]: 6.4 h; bioavailability [14]: 29%; bioavailability [15]: 83%; bioavailability [16]: 40%; bioavailability [17]: 38%; Stability [18]: 13 µL/min/mg; Stability [19]: 3 µL/min/mg; Stability [20]: 0 µL/min/mg; Stability [21]: 14 µL/min/mg; Activity [22]: 3%
8.59		CN(Cc1cc(C(F)(F)F)cc(C(F)(F)F)c1)C(=O)[C@@H]1CCNC[C@H]1c1ccccc1 (racemic)			
10.46	112 µL/min/mg	Cc1cc(F)ccc1[C@H]1CN(C(N)=O)CC[C@@H]1C(=O)N(C)Cc1cc(C(F)(F)F)cc(C(F)(F)F)c1 (racemic)	80.3%		
10.34	2 µL/min/mg	Cc1cc(F)ccc1[C@H]1CN(C(=O)C(=O)NO)CC[C@@H]1C(=O)N(C)Cc1cc(C(F)(F)F)cc(C(F)(F)F)c1 (racemic)		-15.5%	
